Tested on: MS2 coat protein
Assay: apparent Kd, MS2 coat protein; higher = weaker binding; RNA-MaP array; FMN 200 µM where present
How it was run: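 In 100 mM Tris-HCl pH 7.5, 80 mM KCl, 4 mM MgCl2, BSA, DTT, yeast tRNA and Tween-20, SNAP-549-labelled MS2 coat protein was titrated from 0.7 or 1.5 nM, doubling to 3 µM, over designs transcribed by stalled E. coli RNA polymerase on Illumina sequencing-chip clusters. This was done first without ligand, then with ligand held constant. After green signal was normalised to red-channel RNA signal and control-cluster median Fmax, the apparent Kd was taken as the median of filtered per-cluster binding-curve fits.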

[1] = designed as: OFF switch for flavin mononucleotide, no ligand
[2] = ligand present: flavin mononucleotide, designed as: OFF switch for flavin mononucleotide
[3] = designed as: ON switch for flavin mononucleotide, no ligand
[4] = ligand present: flavin mononucleotide, designed as: ON switch for flavin mononucleotide

GCGUUACAUGAGGAUCACCCAUGUGAGGAUAUGGUUCGGUACUGUCCUGUCGCGUACUCCAGAAGGCACGUGUG
apparent Kd [1]: 47.6 nM | apparent Kd [2]: 104 nM

GCGUUGAACGAGAAGGCCAAUACAUGAGGAUCACCCAUGUUUAGAUGUUUUGGAGGAUAUCGUACGUAGUCAAAAGAGCAACGC
apparent Kd [1]: 11.3 nM | apparent Kd [2]: 10.2 nM

GCGUUGAACGAGAAGGCCAAUACAUGAGGAUCACCCAUGUUUAGAUGUUUUGGAGGAUAUCGUACGUAUUCAAUAUUGCAACGC
apparent Kd [1]: 10.9 nM | apparent Kd [2]: 9.94 nM

GCGUUUGUAUCACAUGUAUUACAUGAGGAUCACCCAUGUUACUAGGAUAUGUAUUAGUAUUAUCAACAGAAGGAGUAAGAACGC
apparent Kd [1]: 17.5 nM | apparent Kd [2]: 18.3 nM

GCUAAGAGUGUGAGGAUAUGCUGGUCCUUGGAUCAGCAGAAGGCACAUGAGGAUCACCCAUGUGAAAACUUAGC
apparent Kd [1]: 23.3 nM | apparent Kd [2]: 89.6 nM

GCUAUUGAUGUAGGAUAUGAUAUAGAAACUAUGUCAGAAGGACAUGAGGAUCACCCAUGUCAAUGGAUGGAGAGAAGAAAUGGC
apparent Kd [1]: 47.8 nM | apparent Kd [2]: 59.2 nM

GCUCCGCACUAGAAGGGUGACAUGAGGAUCACCCAUGUGCACUUCCGCUCUUAGCGGAAAGUGCCACAGGAUAUAGUGUGGAGU
apparent Kd [3]: 31.8 nM | apparent Kd [4]: 113 nM

GCUGACGAUGUAGGAUAUCUCGACGAUAAGUCGAGAGAAGGACAUGAGGAUCACCCAUGUAAAACUCCGUCAGCGAGGAAACUC
apparent Kd [1]: 16.3 nM | apparent Kd [2]: 17.8 nM

GCUGCAUAGGCAGGAUAUGCAACAAUGAGAUGAAAAUACAUCUCAUUGACAUGAGGAUCACCCAUGUAGAAGGGCCUGUGCAGU
apparent Kd [1]: 16.3 nM | apparent Kd [2]: 18.9 nM

GCUGCGUACGUAGGAUAUACAUGAGGAUCACCCAUGUAACUCGGACUCUAAGCGGGUGCGCGCAUGUAGAAGGACGGGCGAGCC
apparent Kd [1]: 33.3 nM | apparent Kd [2]: 57.2 nM

GCUGCUAUCGCAGGAUAUUACAUGGGAAAUAAGACAUGAGGAUCACCCAUGUUAAAUAUCGUAAAUAAGAAGGGCGAUAGCAGC
apparent Kd [3]: 270 nM | apparent Kd [4]: 475 nM

GCUGGACAAGGAUAUACAAUCGUGCUUCGGCACGUAAGGUCACAUGAGGAUCACCCAUGUAGAAGGUGUCCAGC
apparent Kd [1]: 23.8 nM | apparent Kd [2]: 157 nM

GCUGGGUAGGCAGGAUAUCCUCGCGCAAACACAUGAGGAUCACCCAUGUACACAAAACGUGAUAUGGAGAAGGGCUGACCCACA
apparent Kd [3]: 33.2 nM | apparent Kd [4]: 6.68 nM

GCUGUCGCAUGAGGAUAUGGUCAGCUUUGCUGACCAGAAGGCAUGUCAAUAGACAUGAGGAUCACCCAUGUAGUAAAGGCGGCU
apparent Kd [3]: 380 nM | apparent Kd [4]: 37.8 nM

GCUGUCGCUUGAGGAUAUGGUCAGCUUUGCUGACCAGAAGGCAUGUCAAUAGACAUGAGGAUCACCCAUGUAGUAAGGGCGGCU
apparent Kd [3]: 339 nM | apparent Kd [4]: 122 nM

GCUUAGUAAGGAUAUUCACCGAUAAACAUGAGGAUCACCCAUGUCAUGUACCGUCGCCCGGAAGAAGGUACAGGCU
apparent Kd [1]: 49.6 nM | apparent Kd [2]: 44.9 nM

GCUUGAGCAGGAUAUACAAGCUUGAGCUGAAAAGUUCGAGUACAUGAGGAUCACCCAUGUAGAAGGGUUCGAGU
apparent Kd [1]: 27.5 nM | apparent Kd [2]: 32.3 nM

GCUUGUAGAGGAUAUACAAGGGCCCAAGCGGCGAGAGCCGCACAUGAGGAUCACCCAUGUAGAAGGCUACUAUA
apparent Kd [1]: 192 nM | apparent Kd [2]: 499 nM

GCUUGUAGAGGAUAUACAAGGGCCUUAGCGGAUAACACCGCACAUGAGGAUCACCCAUGUAGAAGGCUACCACC
apparent Kd [1]: 16.8 nM | apparent Kd [2]: 94.1 nM

GGAAAACAUGAGGAUCACCCAUGUGAGGAUAUCGAUGUCCAAUUUAAAGUGCGGGACUCGAGAAGGCACUUGGA
apparent Kd [1]: 43 nM | apparent Kd [2]: 30.1 nM

GGAAAAUGAGGAUAUACAUGUUUGAUACCUCUACGCCCGCAACAUGAGGAUCACCCAUGUAGAAGGCAUGAAAA
apparent Kd [1]: 15.4 nM | apparent Kd [2]: 44.2 nM

GGAAAGUAAGGAUAUGCGAACAAACAAACAAACAAAAGGGAACAUGAGGAUCACCCAUGUAGAAGGUGCAAACA
apparent Kd [1]: 46.3 nM | apparent Kd [2]: 35.9 nM

GGAAAGUGAGGAUAUGCAUAACAAAUACAAAGAGAAACAAAGCAGAAGGCACAUGAGGAUCACCCAUGUAAACA
apparent Kd [1]: 24.9 nM | apparent Kd [2]: 25 nM

GGAAAUCAUGUAGGAUAUGCAUGGCGAAGCUACGCAGAAGGACAUGAGGAUCACCCAUGUUAUAGCUACCCAGUUAGGUGGCAA
apparent Kd [1]: 122 nM | apparent Kd [2]: 172 nM

GGAAAUCAUGUAGGAUAUGCAUGGCGAAGCUACGCAGAAGGACAUGAGGAUCACCCAUGUUAUAGCUACCCAGUUCGGUGGCAA
apparent Kd [1]: 133 nM | apparent Kd [2]: 180 nM

GGAAUAUUUACAGGAUAUGUUUUGUUAAGUCGAGCAGAAGGGUAGAUGUCUUACACGGUUUGUUACAUGAGGAUCACCCAUGUU
apparent Kd [3]: 114 nM | apparent Kd [4]: 35.1 nM

GGACAUCCCACAGGAUAUGCUGGACUUUGUCCAGCAGAAGGGUGAACAUGAGGAUCACCCAUGUAUAGGAUGUCCAUAUUUAAU
apparent Kd [3]: 963 nM | apparent Kd [4]: 128 nM
